Measurements gathered from unrelated publications.
Compare with care: the assays were run in different laboratories. ≈ marks a conversion by molar mass, not a printed value.

SMILES	organism	assay	system	setting	measurement	value
Cc1c(NN=C(C#N)C2=NC(=O)CS2)c(=O)n(-c2ccccc2)n1C	Klebsiella pneumoniae	microbial killing, broth dilution			MBC	2 µg/mL (≈ 5.64 µM)
Oc1cccc2cccnc12	Klebsiella pneumoniae	microbial growth, broth dilution	ATCC700603		IC50	49.5 µg/mL
COC(=O)c1cc(-c2cccc(NC(=O)Nc3ccccc3F)c2)on1	Klebsiella pneumoniae	microbial growth, broth dilution	BAA1705		MIC	> 64 µg/mL
CCCCCCCCCCCCCCCc1cc(O)cc(O)c1	Streptococcus pneumoniae	microbial growth			IC50	> 200 µM
NCCc1ccc(O)cc1	Cryptosporidium parvum	parasite growth, imaging	HCT-8	1 mM, 24 h, intracellular	activity vs control	94%
COC(=O)c1cc(-c2cccc(NC(=S)Nc3ccc(OC)cc3)c2)on1	Klebsiella pneumoniae	microbial growth, broth dilution	BAA1705		MIC	> 64 µg/mL
CC(C)CCCCCCCCCCCCCCCc1cc(O)cc(O)c1	Klebsiella pneumoniae	microbial growth	ATCC29665		IC50	> 200 µM
N#Cc1c[nH]c2ccccc12	Cryptosporidium parvum	parasite growth	HCT-8	24 h, intracellular	EC90	386 µM
COC(=O)c1cc(-c2cccc(NC(=O)Nc3cc(Cl)ccc3Cl)c2)on1	Klebsiella pneumoniae	microbial growth, broth dilution	BAA1705		MIC	> 64 µg/mL
CCC(CCCCCCCCCCc1cc(O)cc(O)c1)C(C)C (stereo not drawn)	Streptococcus pneumoniae	microbial growth			IC50	30.2 µM
COC(=O)c1cc(-c2cccc(NC(=S)Nc3ccc(C#N)cc3)c2)on1	Klebsiella pneumoniae	microbial growth, broth dilution	BAA1705		MIC	> 64 µg/mL
CC(C)C(C)CCCCCCCCCCCc1cc(O)cc(O)c1 (stereo not drawn)	Klebsiella pneumoniae	microbial growth	ATCC29665		IC50	> 200 µM
